# Screening results: PubChem, several laboratories
# Shown are actives, neighbours in structure and some others; about 3.1% of the full set was active somewhere.
# MEKK3 PB1 HTS – MEKK3-MEK5 PB1 interaction, increase or decrease | binding response (% of control), % at 10 µM | hit rate 1.4% among 290,000 | bead-based flow cytometry, Alexa488-MEK5 binding to MEKK3; actives lie on both sides; 0 = blocked by unlabeled MEK5, 100 = vehicle;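 active = binding response more than 3 SD above or below the average of its plate-row segment, actives on both sides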;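 also: Alexa488 bead fluorescence after subtracting the streptavidin-only scavenger bead signal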
# PREPL inhibitor – human PREPL enzyme inhibition; Q4J6C6; recombinant PREPL, fluorescence polarization activity-based probe; inhibition, % at 5.96 µM; hit rate 0.68% among 320,000; AID 2751; in the data active = inhibition above about 43%;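 also: 0% = enzyme with DMSO and 100% = wells lacking enzyme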
# Target sequence (Q4J6C6 whole entry, looked up): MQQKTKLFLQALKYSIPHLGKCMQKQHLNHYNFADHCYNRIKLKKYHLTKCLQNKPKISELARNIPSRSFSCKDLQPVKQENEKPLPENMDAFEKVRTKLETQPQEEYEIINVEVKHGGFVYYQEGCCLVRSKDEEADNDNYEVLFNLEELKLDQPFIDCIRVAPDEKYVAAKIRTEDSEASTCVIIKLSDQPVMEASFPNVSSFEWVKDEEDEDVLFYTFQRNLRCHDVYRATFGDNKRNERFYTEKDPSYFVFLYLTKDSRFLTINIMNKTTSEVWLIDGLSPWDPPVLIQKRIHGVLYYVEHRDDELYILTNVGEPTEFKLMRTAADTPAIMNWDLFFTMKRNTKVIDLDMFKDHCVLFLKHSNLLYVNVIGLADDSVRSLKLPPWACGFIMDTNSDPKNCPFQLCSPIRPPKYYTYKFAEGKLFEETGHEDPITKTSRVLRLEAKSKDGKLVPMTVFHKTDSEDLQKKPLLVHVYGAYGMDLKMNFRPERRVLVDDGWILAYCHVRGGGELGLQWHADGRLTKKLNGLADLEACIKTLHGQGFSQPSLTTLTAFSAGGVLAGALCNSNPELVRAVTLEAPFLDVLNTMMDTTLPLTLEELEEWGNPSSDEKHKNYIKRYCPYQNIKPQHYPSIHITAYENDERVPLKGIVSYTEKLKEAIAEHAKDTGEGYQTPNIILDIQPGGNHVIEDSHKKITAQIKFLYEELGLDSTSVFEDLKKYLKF
# Apaf-1 inh – inhibitors of human Apaf-1 apoptosome. O14727. reconstituted apoptosome caspase-3 activity, DEVD-Rh110 fluorescence. inhibition, % at 20 µM. hit rate 0.71% among 330,000. AID 489030; active = inhibition of at least 40% at 20 µM;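 also: plate controls were DMSO wells for no effect and DEVD-CHO caspase inhibitor wells for full effect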
#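 Material: biochemical Apaf-1 apoptosome reconstitution. Medium: Hepes buffer, pH 7.5. Also added: cytochrome c activation, bis-DEVD rhodamine 110 substrate. Timing: 30 min compound preincubation, 50 min activation, room temperature. Measured by: rhodamine 110 fluorescence at Ex 480/Em 540 nm.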
# MEKK2mut PB1 HTS – signal of MEK5 binding to mutant human MEKK2 PB1 domain. bead flow cytometry, Alexa488-MEK5 binding to MEKK2 mutant. percent response, % at 10 µM. hit rate 0.35% among 290,000; in the data active = percent response above about 24%, passing the limit was not always enough
# UBC13 polyUb – blocks human UBC13 polyubiquitin chain formation; P61088; TR-FRET; inhibition, % at 20 µM; hit rate 0.47% among 330,000; AID 485273; in the data active = inhibition above about 45%, passing the limit was not always enough
# MEKK2wt PB1 HTS – raises or lowers MEK5 binding to wildtype human MEKK2 PB1 domain. bead flow cytometry, Alexa488-MEK5 binding to MEKK2 WT; actives lie on both sides. binding response (% of control), % at 10 µM. hit rate 1.1% among 290,000. AID 1531; in the data active = binding response below about 67% or above about 130%
# MEKK2wt confirm – raises or lowers MEK5 binding to wildtype human MEKK2, retest. AID 1892. bead flow cytometry, Alexa488-MEK5 binding to MEKK2 WT; actives lie on both sides. hit rate 2.4% among 5,900. binding response (% of control), % at 10 µM. shares compounds with MEKK3 PB1 HTS; in the data active = binding response below about 16% or above about 210%; inactive = in between
# MEKK2mut confirm – signal of MEK5 binding to mutant human MEKK2, retest; shares compounds with MEKK3 PB1 HTS; bead flow cytometry, Alexa488-MEK5 binding to MEKK2 mutant; percent response, % at 10 µM; hit rate 2% among 5,900; AID 1893; in the data active = percent response mostly above about 71%, no sharp cut-off; inactive = mostly below about 38%;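 also: higher means compound restores mutant binding toward wildtype level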
# MEKK3 confirm – confirmation of inhibitors of MEK5 binding to human MEKK3. shares compounds with MEKK3 PB1 HTS. bead flow cytometry, Alexa488-MEK5 binding to MEKK3; hits give low values. binding response (% of control), % at 10 µM. hit rate 1.8% among 5,900;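 active = binding response below 72% of control, or above a set upper limit, though filed actives all read lower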;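 also: 100% = DMSO only wells and 0% = binding blocked by excess unlabeled MEK5; lower values mean stronger disruption of MEK5 binding to MEKK3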
# * marks the source's active call; other numbers are inactive results; / = no result shown; [ ] = another dose, or the depositor's remark.
SMILES,MEKK3 PB1 HTS,PREPL inhibitor,Apaf-1 inh,MEKK2mut PB1 HTS,UBC13 polyUb,MEKK2wt PB1 HTS,MEKK2wt confirm,MEKK2mut confirm,MEKK3 confirm
CC(C)CC(=O)N=C1SC2CS(=O)(=O)CC2N1Cc1ccccc1 (centres undefined),195.0*,-5.7,1.0,1.0,3.8,114.0,97.0,-8.0,98.0
Cc1ccc(C)c(NC(=S)NNC(=O)c2csc(C)c2C)c1,2.0*[inhibitor],-1.2,3.7,1.0,-0.3,2.0*[inhibitor],104.0,-2.0,105.0
CC1(C)CC(O)(CNCc2ccc3c(c2)OCO3)CCO1 (centres undefined),2.0*[inhibitor],9.7,-0.6,-14.0,-12.9,3.0*[inhibitor],94.0,-7.0,94.0
Brc1ccc2[nH]c3c(N4CCc5ccccc5C4)ncnc3c2c1,104.0,37.2,26.4,35.0,28.5,150.0*,127.0,2.0,104.0
COC(=O)/C=C1\S/C(=N/N=C/c2ccccc2)NC1=O,139.0*,5.5,-1.6,1.0,-11.1,107.0,94.0,-5.0,97.0
CC(=O)Nc1nnc(-c2ccccn2)o1,134.0*,5.4,3.1,0.0,-8.2,103.0,100.0,8.0,99.0
COc1ccc(CNCCC(c2ccc(OC(C)C)cc2)c2ccccc2OC)cc1 (centres undefined),112.0,-6.8,30.7,47.0*,30.8,193.0*,181.0,41.0,111.0
COc1ccc(N=C2NC(=O)/C(=C/c3ccc(O)c(OC)c3)S2)cc1,146.0*,23.4,11.2,-1.0,-23.6,107.0,102.0,-1.0,99.0
Cc1noc(C)c1NC(=O)Nc1ccc2c(c1)C(=O)N([C@H](C)CO)C[C@H](C)[C@@H](CN(C)S(=O)(=O)c1cccs1)O2,/,22.5,16.3,/,-12.2,/,/,/,/
COC(=O)CN(C)C(=O)c1cccc(OC2CCN(S(=O)(=O)N(C)C)CC2)c1,96.0,8.6,-6.8,1.0,2.9,105.0,/,/,/
CCN(CC)CCCN(C(=O)c1ccccc1F)c1nc(-c2ccc(OC)cc2)cs1,104.0,-42.3,10.8,21.0,19.2,156.0*,150.0,27.0,107.0
COc1ccc(-c2nc3c(c(=O)c4ccccc4n3C)c(=O)n2Cc2ccccc2)cc1,149.0*,3.7,5.3,0.0,1.0,105.0,99.0,3.0,102.0
CN1CCN(c2ccccc2NC(=O)c2cc3c(s2)-c2ccccc2OC3)CC1,101.0,32.6,23.9,21.0,0.6,146.0*,172.0,37.0,107.0
Cc1cccc(OCC(=O)Nc2ccc3c(c2)OCO3)c1C,2.0*[inhibitor],24.6,3.0,-15.0,-5.6,2.0*[inhibitor],95.0,-10.0,99.0
COc1cc(/C=C(\C#N)C(=O)Nc2ccccc2C(=O)O)cc(Cl)c1OC,43.0*[inhibitor],-1.6,0.9,-17.0,-10.9,56.0,106.0,6.0,106.0
O=C([C@@H]1Cc2ccccc2CN1)N1CCN(Cc2ccccc2)CC1,99.0,/,-0.6,3.0,4.6,102.0,/,/,/
COc1ccc(CC(=O)N(C)Cc2cccc(OC)c2OC)cc1S(=O)(=O)N1CCOCC1,/,13.4,24.2,/,21.1,/,/,/,/
Cc1ccc(C2CC(=O)N(c3ccc(F)cc3)C3=C2C(=O)CCC3)cc1 (centres undefined),123.0*,10.1,7.7,7.0,-4.7,120.0,95.0,-6.0,98.0
COC(=O)c1cccc(N(C(=O)c2cnccn2)C(C(=O)NC2CCCCC2)c2cn(C)nc2C)c1 (centres undefined),46.0*[inhibitor],-0.8,11.0,-28.0,-12.2,58.0,105.0,2.0,98.0
C/C(=C\c1ccccc1)CN1CCC(C(=O)N2CCC(C)CC2)CC1,99.0,26.9,3.6,7.0,-3.4,95.0,/,/,/
COc1ccc(CNCCC(c2ccc(OC(C)C)cc2)c2ccccc2OC)cc1OC (centres undefined),112.0,-1.0,11.3,28.0*,23.2,156.0*,148.0,27.0,112.0
Cc1ccc2c(CC(=O)OCc3csc(C)n3)coc2c1,3.0*[inhibitor],0.7,12.1,-14.0,3.2,3.0*[inhibitor],109.0,8.0,109.0
Cc1ccc(C)c(NC(=O)Cc2nc(CNCC(C)C)cs2)c1,101.0,9.5,-5.3,3.0,-1.9,102.0,/,/,/
CC1=C(C(=O)NC2CC(C)(C)Cc3c2cnn3-c2cccc(F)c2)OCCO1 (centres undefined),100.0,32.7,0.8,-1.0,-2.3,101.0,/,/,/
COc1ccccc1Nc1nc(NCCO)c2ccccc2n1,110.0,/,-0.9,1.0,-9.3,103.0,/,/,/
SMILES,MEKK3 PB1 HTS,PREPL inhibitor,Apaf-1 inh,MEKK2mut PB1 HTS,UBC13 polyUb,MEKK2wt PB1 HTS,MEKK2wt confirm,MEKK2mut confirm,MEKK3 confirm
COc1ccccc1-c1nnc(SCC(=O)O)n1-c1ccccc1,135.0*,6.7,-11.7,1.0,4.3,116.0,101.0,11.0,105.0
CNC(=S)N(C)/N=C1/C(=O)N(Cc2c(Cl)cccc2Cl)c2ccccc21,/,-21.7,11.9,/,-30.8,/,/,/,/
Cc1nn(CC(=O)NC(C)C)c(C)c1[N+](=O)[O-],69.0*[inhibitor],9.1,-6.9,-8.0,2.7,79.0,105.0,13.0,103.0
CC1Cc2ccccc2C(CCc2ccccc2)=N1 (centres undefined),98.0,5.5,4.2,1.0,2.5,100.0,/,/,/
C=CC#CC[N+]1(CC#Cc2ccccc2)CCOCC1,51.0*[inhibitor],/,/,11.0,/,99.0,113.0,21.0,35.0*
O=C(CSc1nnc(C2CC2)n1-c1ccccc1)N1CCNC1=O,/,7.3,-7.8,/,4.1,/,/,/,/
CCc1nc(SCC(=O)NNC(=O)C(C)C)c2ccccc2n1,106.0,-1.9,-15.1,2.0,2.5,107.0,/,/,/
CCOC(=O)c1ccc(-n2cccc2/C=C2\NC(=O)NC2=O)cc1,/,9.9,7.9,/,-1.5,/,/,/,/
COc1ccc(CC(=O)Nc2cc(Cl)ccc2N2CCCC2)cc1,103.0,7.2,6.9,3.0,-0.8,101.0,/,/,/
CCCCn1c(=O)[nH]c(=O)c2c1nc(-c1ccc(OCC)cc1)n2CC,103.0,2.6,9.3,-1.0,3.9,102.0,/,/,/
O=C(Cn1cnc2ccccc21)N/N=C/c1ccc([N+](=O)[O-])cc1,141.0*,8.2,5.5,3.0,-12.5,116.0,89.0,0.0,94.0
COc1cc(NC(=O)c2ccccc2Cl)ccc1NC(=O)c1cccs1,99.0,4.5,-5.8,-1.0,9.2,99.0,/,/,/
CC1CCCN(C(=O)c2cn(-c3ccccc3)nc2-c2cccnc2)C1 (centres undefined),/,-7.4,-2.1,/,1.9,/,/,/,/
